Reference: ChEMBL document CHEMBL1212881, “Design, synthesis, and structure-affinity relationships of regioisomeric N-benzyl alkyl ether piperazine derivatives as sigma-1 receptor ligands” (J Med Chem, 2010)

Key:
[1] = Drug uptake in baboon cingulate cortex at 100 MBq, iv; format: ADME; settings: papio hamadryas, in vivo
Summary of the method: (§1)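 Anaesthetized Papio hamadryas baboon; radiotracer given iv at 100 MBq in 3 mL saline, specific activity 73 GBq/μmol. Dynamic brain PET started just before injection and ran 60 min. Voxel values were decay-corrected to injection time and converted to % injected dose/mL. Regional time-activity curves came from coregistered regions of interest.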

[2] = Drug uptake in baboon frontal cortex at 100 MBq, iv; format: ADME, organism-based; settings: papio hamadryas, in vivo; summary of the method: as §1
[3] = Drug uptake in baboon striatum at 100 MBq, iv; format: ADME, organism-based; settings: papio hamadryas, in vivo; summary of the method: as §1
[4] = Drug uptake in baboon brain at 100 MBq, iv in presence of haloperidol; format: ADME, organism-based; settings: papio hamadryas, in vivo
Summary of the method: (§2)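 Anaesthetized Papio hamadryas baboon; radiotracer given iv at 100 MBq in 3 mL saline, specific activity 73 GBq/μmol. Haloperidol (1 mg/kg) given iv 5 min before the tracer. Dynamic PET over 60 min, then whole-body acquisition for 2 min at each of six bed positions. Uptake expressed as decay-corrected % injected dose/mL.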

[5] = Drug uptake in baboon liver at 100 MBq, iv in presence of haloperidol; format: ADME, organism-based; settings: papio hamadryas, in vivo; summary of the method: as §2
[6] = Drug uptake in baboon kidney at 100 MBq, iv in presence of haloperidol; format: ADME, organism-based; settings: papio hamadryas, in vivo; summary of the method: as §2
[7] = Drug uptake in baboon bladder at 100 MBq, iv in presence of haloperidol; format: ADME, organism-based, Urinary bladder; settings: papio hamadryas, in vivo; summary of the method: as §2
[8] = molecular target: 5-hydroxytryptamine receptor 2B (Homo sapiens, UniProt P41595); test: Binding affinity to 5HT2B
Summary of the method: (§3)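 Ki values come from radioligand binding run by the NIMH Psychoactive Drug Screening Program (PDSP) under its standard conditions. Values are means ± SEM from triplicate assays.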

[9] = molecular target: T1, 5-hydroxytryptamine receptor 1A (Homo sapiens, UniProt P08908); test: Binding affinity to 5HT1A; summary of the method: as §3
T1 sequence (P08908 whole entry): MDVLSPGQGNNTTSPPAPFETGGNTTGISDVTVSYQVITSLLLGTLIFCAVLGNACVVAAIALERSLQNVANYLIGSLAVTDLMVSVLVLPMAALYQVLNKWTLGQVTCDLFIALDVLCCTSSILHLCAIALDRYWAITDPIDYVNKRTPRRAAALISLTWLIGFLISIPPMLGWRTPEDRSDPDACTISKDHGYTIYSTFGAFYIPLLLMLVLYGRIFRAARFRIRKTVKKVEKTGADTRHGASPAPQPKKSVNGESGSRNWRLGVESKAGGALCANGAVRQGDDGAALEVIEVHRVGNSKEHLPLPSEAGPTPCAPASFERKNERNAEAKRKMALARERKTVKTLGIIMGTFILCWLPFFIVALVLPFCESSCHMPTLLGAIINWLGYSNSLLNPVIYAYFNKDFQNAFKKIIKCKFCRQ

[10] = species on record: Rattus norvegicus; test: Selectivity ratio of Ki for rat sigma2 receptor to Ki rat sigma1 receptor
Summary of the method: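 The ratio is Ki(σ2) divided by Ki(σ1). σ1 Ki came from [³H](+)-pentazocine displacement in rat brain homogenate. σ2 Ki came from [³H]DTG displacement in PC12 cell preparation, a cell line that overexpresses σ2. Both Ki values are triplicate means; ratios above 1 mean σ1-selective.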

[11] = molecular target: D(2) dopamine receptor (Homo sapiens, UniProt P14416); test: Binding affinity to dopamine D2; summary of the method: as §3
[12] = molecular target: Sigma non-opioid intracellular receptor 1 (Rattus norvegicus, UniProt Q9R0C9); test: Displacement of [3H]pentazocine from sigma1 receptor in rat brain homogenate; format: tissue-based
Summary of the method: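 σ1 affinity was measured by competitive displacement of [³H](+)-pentazocine from rat brain homogenate, using a competitive modification of the Kovacs and Larson protocol. Ki is reported as mean ± SEM from triplicate assays.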

[13] = Displacement of [3H]DTG from sigma2 receptor in rat PC12 cells; settings: pc-12
[14] = Lipophilicity, log D of the compound; format: physicochemical; settings: HPLC retention time
Summary of the method: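 Log D estimated by HPLC retention time on a C-18 column. Mobile phase methanol/0.05 M potassium phosphate buffer (65:35 v/v, pH 7.47) at 0.3 mL/min, UV 254 nm. Calibrated against standards of known log D (aniline, benzene, toluene, cumene, triphenylamine, hexachlorobenzene) using an exponential fit. Injections in triplicate and averaged.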

Sigma non-opioid intracellular receptor 1, sequence (Q9R0C9 whole entry): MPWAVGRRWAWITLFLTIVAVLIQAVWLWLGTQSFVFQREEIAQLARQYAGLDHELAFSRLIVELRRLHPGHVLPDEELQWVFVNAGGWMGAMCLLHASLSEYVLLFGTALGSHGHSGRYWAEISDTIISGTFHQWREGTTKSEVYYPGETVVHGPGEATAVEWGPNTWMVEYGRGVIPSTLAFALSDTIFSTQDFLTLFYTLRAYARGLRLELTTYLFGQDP
D(2) dopamine receptor, sequence (P14416 whole entry): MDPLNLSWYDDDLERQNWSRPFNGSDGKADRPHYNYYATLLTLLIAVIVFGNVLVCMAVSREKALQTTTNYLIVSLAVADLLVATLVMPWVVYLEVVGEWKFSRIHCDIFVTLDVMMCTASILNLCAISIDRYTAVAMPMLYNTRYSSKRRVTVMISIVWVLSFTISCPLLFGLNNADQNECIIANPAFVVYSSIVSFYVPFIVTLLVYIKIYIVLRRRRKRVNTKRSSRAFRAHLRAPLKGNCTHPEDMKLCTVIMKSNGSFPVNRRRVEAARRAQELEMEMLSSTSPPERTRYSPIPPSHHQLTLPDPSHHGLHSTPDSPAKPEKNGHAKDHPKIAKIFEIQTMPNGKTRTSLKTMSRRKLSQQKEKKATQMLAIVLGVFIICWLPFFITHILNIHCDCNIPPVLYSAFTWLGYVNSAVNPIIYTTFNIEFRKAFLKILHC
5-hydroxytryptamine receptor 2B, sequence (P41595 whole entry): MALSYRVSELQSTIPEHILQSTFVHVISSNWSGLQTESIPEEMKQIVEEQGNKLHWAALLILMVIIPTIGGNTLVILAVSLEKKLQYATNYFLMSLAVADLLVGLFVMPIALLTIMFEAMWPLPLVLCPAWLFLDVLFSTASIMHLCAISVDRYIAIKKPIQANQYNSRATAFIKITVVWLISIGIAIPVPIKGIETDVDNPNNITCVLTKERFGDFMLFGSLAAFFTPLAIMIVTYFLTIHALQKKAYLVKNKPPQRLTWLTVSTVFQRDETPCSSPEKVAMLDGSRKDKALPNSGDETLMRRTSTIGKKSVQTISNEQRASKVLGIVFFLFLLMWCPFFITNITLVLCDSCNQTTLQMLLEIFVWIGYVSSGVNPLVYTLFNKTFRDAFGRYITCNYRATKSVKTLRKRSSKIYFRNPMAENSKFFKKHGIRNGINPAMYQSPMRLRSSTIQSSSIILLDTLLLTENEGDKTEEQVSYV

Drug uptake [1] | Drug uptake [2] | Drug uptake [3] | Drug uptake [4] | Drug uptake [5] | Drug uptake [6] | Drug uptake [7] | Structure (SMILES) | Ki [8] | Ki [9] | Ratio Ki [10] | Ki [11] | Ki [12] | Ki [13] | logD [14]
Active | Active | Active | Not Active | Not Active | Not Active | Not Active | [11CH3]Oc1ccc(CN2CCN(Cc3cc4ccccc4o3)CC2)cc1 | – | – | – | – | – | – | –
– | – | – | – | – | – | – | FCCOc1ccccc1CN1CCN(Cc2cc3ccccc3o2)CC1 | 57 nM | 3250 nM | 1.1 | > 10000 nM | 488 nM | 535 nM | –
– | – | – | – | – | – | – | CCOc1cccc(CN2CCN(Cc3cc4ccccc4o3)CC2)c1 | 302 nM | 1720 nM | 3 | 4540 nM | 80 nM | 238 nM | –
– | – | – | – | – | – | – | CCCOc1ccc(CN2CCN(Cc3cc4ccccc4o3)CC2)cc1 | 655 nM | 4720 nM | 45 | > 10000 nM | 53.8 nM | 2400 nM | –
– | – | – | – | – | – | – | CCOc1ccc(CN2CCN(Cc3cc4ccccc4o3)CC2)cc1 | 262 nM | 3340 nM | 37 | 4870 nM | 10.6 nM | 393 nM | –
– | – | – | – | – | – | – | CCCOc1cccc(CN2CCN(Cc3cc4ccccc4o3)CC2)c1 | 259 nM | 774 nM | 11 | 2980 nM | 177 nM | 1920 nM | –
– | – | – | – | – | – | – | FCCCOc1cccc(CN2CCN(Cc3cc4ccccc4o3)CC2)c1 | 188 nM | 599 nM | 10 | 2920 nM | 232 nM | 2370 nM | –
– | – | – | – | – | – | – | c1ccc(CN2CCN(Cc3cc4ccccc4o3)CC2)cc1 | 497 nM | 833 nM | 46 | > 10000 nM | 5.2 nM | 240 nM | –
– | – | – | – | – | – | – | FCCCOc1ccccc1CN1CCN(Cc2cc3ccccc3o2)CC1 | 184 nM | 3380 nM | 60 | > 10000 nM | 9.1 nM | 542 nM | –
– | – | – | – | – | – | – | FCCOc1cccc(CN2CCN(Cc3cc4ccccc4o3)CC2)c1 | 244 nM | 469 nM | 5.9 | 2280 nM | 49.7 nM | 292 nM | –
– | – | – | – | – | – | – | COc1ccccc1CN1CCN(Cc2cc3ccccc3o2)CC1 | 9.7 nM | 806 nM | 0.45 | 5120 nM | 198 nM | 89 nM | –
– | – | – | – | – | – | – | COc1ccc(CN2CCN(Cc3cc4ccccc4o3)CC2)cc1 | 15 nM | 2190 nM | 38 | 2700 nM | 2.7 nM | 103 nM | 3.63
– | – | – | – | – | – | – | CCCOc1ccccc1CN1CCN(Cc2cc3ccccc3o2)CC1 | 116 nM | 2460 nM | 10 | > 10000 nM | 79 nM | 778 nM | –
– | – | – | – | – | – | – | FCCCOc1ccc(CN2CCN(Cc3cc4ccccc4o3)CC2)cc1 | 232 nM | 3300 nM | 51 | > 10000 nM | 14.7 nM | 752 nM | –
– | – | – | – | – | – | – | COc1cccc(CN2CCN(Cc3cc4ccccc4o3)CC2)c1 | 28 nM | 373 nM | 4.9 | 5730 nM | 16.3 nM | 79.5 nM | –
– | – | – | – | – | – | – | CCOc1ccccc1CN1CCN(Cc2cc3ccccc3o2)CC1 | 72 nM | 468 nM | 8 | 6000 nM | 37.1 nM | 295 nM | –
